According to ChEMBL document CHEMBL4665664, “Discovery of Orally Active Hydroxyethylamine Based SPPL2a Inhibitors” (ACS Med Chem Lett, 2019):
Values after ≈ are worked out from the molar mass of the structure shown. Active and inactive are the calls of the source. The rule behind the calls is not given here.

What was measured:
Gamma-secretase = experiment: Inhibition of gamma-secretase (unknown origin) expressed in HEK293 cells cotransfected with Notch1-VP16-GAL4 fusion and Gal4 luciferase reporter plasmid incubated for 24 hrs by luciferase reporter gene assay luminescence assay; assay type: cell-based, Homo sapiens
[1] = Equilibrium solubility of the compound in DMSO solution at pH 6.8 by saturation shake flask method; assay type: physicochemical
Method in brief: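 Equilibrium solubility by saturation shake-flask at pH 6.8, starting from DMSO solution.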

[2] = Lipophilicity, logD of the compound in octanol-buffer at pH 7.4 by shake-flask equilibrium based LC/MS/MS analysis; assay type: physicochemical
Method in brief: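 log D determined at pH 7.4 by rapid-throughput octanol/buffer 96-well shake-flask equilibration, with LC/MS/MS quantification.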

[3] = target: T1, Signal peptide peptidase-like 2A (Homo sapiens, UniProt Q8TCT8); experiment: Inhibition of human SPPL2a expressed in HEK293 cells cotransfected with Gal4 luciferase reporter plasmid and VP16-TNFalpha(1-76)-NTF incubated for 24 hrs by luciferase reporter gene assay based luminescence assay; assay type: cell-based
T1 sequence (Q8TCT8 whole entry): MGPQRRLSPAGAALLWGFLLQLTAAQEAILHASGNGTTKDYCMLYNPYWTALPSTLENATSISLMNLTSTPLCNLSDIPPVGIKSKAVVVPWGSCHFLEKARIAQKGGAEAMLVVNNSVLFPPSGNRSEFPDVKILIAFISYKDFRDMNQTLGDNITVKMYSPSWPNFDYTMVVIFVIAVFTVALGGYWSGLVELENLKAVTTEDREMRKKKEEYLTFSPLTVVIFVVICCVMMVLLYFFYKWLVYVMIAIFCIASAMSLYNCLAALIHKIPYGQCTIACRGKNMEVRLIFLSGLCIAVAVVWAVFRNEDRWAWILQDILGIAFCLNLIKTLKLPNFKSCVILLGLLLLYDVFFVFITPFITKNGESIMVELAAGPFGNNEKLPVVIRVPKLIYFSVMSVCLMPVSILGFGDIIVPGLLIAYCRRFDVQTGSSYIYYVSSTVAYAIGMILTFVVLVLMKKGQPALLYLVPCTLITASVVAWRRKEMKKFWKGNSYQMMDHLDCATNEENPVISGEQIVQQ

Mus musculus = experiment: In vivo inhibition of SPPL2a in mouse assessed as increase in CD74/p8 NTF accumulation in splenocytes lysates at 100 mg/kg, po administered as single dose and measured after 4 hrs post-dosing by western blot analysis; settings: Lysate
Cathepsin E = target: T2, Cathepsin E (Homo sapiens, UniProt P14091); experiment: Inhibition of human cathepsin E isoform 1 (19 to 401 residues) expressed in Escherichia coli using R-C(PT14)KPILFFRLGWR-OH as substrate preincubated for 1 hr followed by substrate addition and measured after 1 hr by fluorescence based assay
T2 sequence (P14091 whole entry): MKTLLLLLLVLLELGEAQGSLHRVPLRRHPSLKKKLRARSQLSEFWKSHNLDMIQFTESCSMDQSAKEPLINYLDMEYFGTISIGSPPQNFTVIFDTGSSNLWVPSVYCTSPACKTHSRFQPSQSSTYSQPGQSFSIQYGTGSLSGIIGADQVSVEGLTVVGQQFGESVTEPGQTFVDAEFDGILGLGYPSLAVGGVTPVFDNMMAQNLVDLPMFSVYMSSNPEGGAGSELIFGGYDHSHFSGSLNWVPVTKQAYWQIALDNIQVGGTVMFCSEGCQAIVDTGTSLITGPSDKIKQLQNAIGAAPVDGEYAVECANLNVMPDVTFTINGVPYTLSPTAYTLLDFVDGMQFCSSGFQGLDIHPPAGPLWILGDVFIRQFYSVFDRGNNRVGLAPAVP

Renin = target: T3, Renin (Homo sapiens, UniProt P00797); experiment: Inhibition of human renin (67 to 406 residues) expressed in CHO cells using KHPWHLVIHT-C(PT14)-K as substrate preincubated for 1 hr followed by substrate addition and measured after 1 hr by fluorescence based assay
T3 sequence (P00797 whole entry): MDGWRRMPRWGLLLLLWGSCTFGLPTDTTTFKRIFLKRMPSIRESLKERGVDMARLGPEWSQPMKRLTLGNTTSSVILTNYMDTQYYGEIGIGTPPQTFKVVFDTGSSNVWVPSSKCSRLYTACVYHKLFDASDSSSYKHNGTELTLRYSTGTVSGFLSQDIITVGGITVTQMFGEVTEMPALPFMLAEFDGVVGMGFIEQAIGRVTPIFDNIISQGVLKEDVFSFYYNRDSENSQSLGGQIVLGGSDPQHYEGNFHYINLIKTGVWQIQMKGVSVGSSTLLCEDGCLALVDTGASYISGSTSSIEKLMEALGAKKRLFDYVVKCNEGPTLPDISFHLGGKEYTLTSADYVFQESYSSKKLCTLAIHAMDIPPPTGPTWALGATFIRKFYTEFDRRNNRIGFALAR

Beta-secretase 1 = Beta-secretase 1 (Homo sapiens, UniProt P56817); experiment: Inhibition of human BACE1 (46 to 435 residues) expressed in baculovirus infected insect cells using Ac-C(PT14)EVNLDAEWK-NH2 as substrate preincubated for 1 hr followed by substrate addition and measured after 1 hr by fluorescence based assay
Beta-secretase 1, sequence (P56817 whole entry, the tested form may be a part): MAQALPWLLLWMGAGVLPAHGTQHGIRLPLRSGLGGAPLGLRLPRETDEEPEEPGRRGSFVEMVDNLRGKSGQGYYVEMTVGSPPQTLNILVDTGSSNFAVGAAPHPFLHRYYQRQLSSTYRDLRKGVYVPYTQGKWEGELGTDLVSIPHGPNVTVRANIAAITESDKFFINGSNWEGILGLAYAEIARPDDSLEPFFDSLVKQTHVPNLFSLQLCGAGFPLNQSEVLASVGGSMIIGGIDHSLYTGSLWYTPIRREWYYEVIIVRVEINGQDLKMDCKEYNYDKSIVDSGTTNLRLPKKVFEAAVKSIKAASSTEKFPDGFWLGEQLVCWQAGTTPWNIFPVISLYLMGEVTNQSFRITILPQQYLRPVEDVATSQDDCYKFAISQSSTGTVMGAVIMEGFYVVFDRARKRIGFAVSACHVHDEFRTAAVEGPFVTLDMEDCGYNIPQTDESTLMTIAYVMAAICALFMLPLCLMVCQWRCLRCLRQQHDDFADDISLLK

Cathepsin D = Cathepsin D (Homo sapiens, UniProt P07339); experiment: Inhibition of human cathepsin D (1 to 412 residues) expressed in baculovirus infected insect cells using R-C(PT14)-KPILFFRLGWR-OH as substrate preincubated for 1 hr followed by substrate addition and measured after 1 hr by fluorescence based assay
Cathepsin D, sequence (P07339 65-162 limits assumed): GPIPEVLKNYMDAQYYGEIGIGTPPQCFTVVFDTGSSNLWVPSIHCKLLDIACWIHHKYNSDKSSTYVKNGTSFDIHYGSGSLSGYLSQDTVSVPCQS
Cathepsin D, sequence (P07339 169-412 limits assumed): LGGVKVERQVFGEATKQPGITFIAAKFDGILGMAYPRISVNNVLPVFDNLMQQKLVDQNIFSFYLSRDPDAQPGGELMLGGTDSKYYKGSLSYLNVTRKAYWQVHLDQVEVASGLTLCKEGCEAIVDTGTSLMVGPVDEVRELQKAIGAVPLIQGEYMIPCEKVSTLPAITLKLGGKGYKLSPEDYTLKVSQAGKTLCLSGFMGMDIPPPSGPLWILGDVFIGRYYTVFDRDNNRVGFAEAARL

Beta-secretase 2 = target: T4, Beta-secretase 2 (Homo sapiens, UniProt Q9Y5Z0); experiment: Inhibition of human BACE2 (63 to 466 residues) expressed in baculovirus infected insect cells using Ac-C(PT14)EVNLDAEWK-NH2 as substrate preincubated for 1 hr followed by substrate addition and measured after 1 hr by fluorescence based assay
T4 sequence (Q9Y5Z0 whole entry): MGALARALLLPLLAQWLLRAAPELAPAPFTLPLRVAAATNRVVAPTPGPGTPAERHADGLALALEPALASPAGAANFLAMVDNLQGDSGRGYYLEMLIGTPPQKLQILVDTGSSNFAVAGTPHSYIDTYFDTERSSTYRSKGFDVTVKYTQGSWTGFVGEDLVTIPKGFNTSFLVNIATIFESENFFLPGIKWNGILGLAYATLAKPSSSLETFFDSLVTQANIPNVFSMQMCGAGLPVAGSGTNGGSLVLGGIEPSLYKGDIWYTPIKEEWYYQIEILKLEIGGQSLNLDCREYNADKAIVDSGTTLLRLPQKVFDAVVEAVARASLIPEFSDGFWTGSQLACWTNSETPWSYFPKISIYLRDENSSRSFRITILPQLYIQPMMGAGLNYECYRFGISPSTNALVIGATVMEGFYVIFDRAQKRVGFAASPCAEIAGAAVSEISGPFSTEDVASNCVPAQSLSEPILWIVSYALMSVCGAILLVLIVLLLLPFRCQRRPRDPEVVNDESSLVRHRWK

**Q.** For `N[C@@H](c1ccccc1)[C@@H](O)CN(Cc1ccccc1)S(=O)(=O)c1ccc(Cl)c(Cl)c1`, which IC50 (Gamma-secretase) is on record?
**A.** 3.4 µM

**Q.** For `CC(C)CN(C[C@H](O)[C@@H](N)Cc1ccccc1)S(=O)(=O)c1ccc(Cl)c(Cl)c1`, which solubility [1] is on record?
**A.** < 2 µg/mL

**Q.** And the logD [2]?
**A.** 3.1

**Q.** And the IC50 [3]?
**A.** 0.86 µM

**Q.** Which IC50 (Gamma-secretase) does the source give for `N[C@@H](c1ccccc1)[C@@H](O)CN(C1CCC1)S(=O)(=O)c1ccc(Cl)c(Cl)c1` here?
**A.** 5.1 µM

**Q.** For `CC(C)(C)c1cccc(S(=O)(=O)N(C[C@H](O)[C@@H](N)c2ccccc2)C2CCC2)c1`, which IC50 (Gamma-secretase) is on record?
**A.** 3.7 µM

**Q.** With `N[C@@H](c1ccccc1)[C@@H](O)CN(C1CCCCCC1)S(=O)(=O)c1ccc(Cl)c(Cl)c1` as the compound, how does the IC50 (Gamma-secretase) read?
**A.** 2.1 µM

**Q.** With `C[C@H](NC(=O)[C@@H](O)c1cc(F)cc(F)c1)C(=O)N[C@@H]1C(=O)N(C)c2ccccc2-c2ccccc21` as the compound, how does the inhibition (Mus musculus) read?
**A.** Active

**Q.** With `N[C@@H](c1ccccc1)[C@@H](O)CN(C1CCC1)S(=O)(=O)c1ccc2scnc2c1` as the compound, how does the IC50 (Gamma-secretase) read?
**A.** > 10 µM

**Q.** With `N[C@@H](c1ccccc1)[C@@H](O)CN(C1COC1)S(=O)(=O)c1ccc(Cl)c(Cl)c1` as the compound, how does the IC50 (Gamma-secretase) read?
**A.** > 10 µM

**Q.** Which IC50 (Gamma-secretase) does the source give for `CC1(C)CCC(C)(C)c2cc(S(=O)(=O)N(C[C@H](O)[C@@H](N)c3ccccc3)C3CCC3)ccc21` here?
**A.** 1.8 µM

**Q.** With `CC(C)ON(C[C@H](O)[C@@H](N)c1ccccc1)S(=O)(=O)c1ccc(Cl)c(Cl)c1` as the compound, how does the IC50 (Gamma-secretase) read?
**A.** 5.9 µM

**Q.** With `CC(C)(C)c1ccc(S(=O)(=O)N(C[C@H](O)[C@@H](N)c2ccccc2)C2CCC2)cc1` as the compound, how does the IC50 (Gamma-secretase) read?
**A.** 3.7 µM

**Q.** Which results are given for `CC(C)CN(C[C@H](O)[C@H](Cc1ccccc1)NC(=O)OCc1ccccc1)S(=O)(=O)c1ccc(Cl)c(Cl)c1`?
**A.** solubility [1]: < 2 µg/mL; logD [2]: > 4.6; IC50 [3]: 4.3 µM

**Q.** For `CC(C)CN(C[C@H](O)[C@@H](N)c1ccccc1)S(=O)(=O)c1ccc(Cl)c(Cl)c1`, which IC50 (Cathepsin E) is on record?
**A.** > 100 µM

**Q.** What about the IC50 (Renin) of the same compound?
**A.** > 100 µM

**Q.** And the solubility [1]?
**A.** 34 µg/mL (≈ 78.8 µM)

**Q.** What about the IC50 (Beta-secretase 1) of the same compound?
**A.** > 100 µM

**Q.** What about the IC50 (Cathepsin D) of the same compound?
**A.** > 100 µM

**Q.** And the IC50 (Beta-secretase 2)?
**A.** > 100 µM

**Q.** What about the IC50 (Gamma-secretase) of the same compound?
**A.** 4.8 µM

**Q.** For `CC1(N(C[C@H](O)[C@@H](N)c2ccccc2)S(=O)(=O)c2ccc(Cl)c(Cl)c2)CCC1`, which IC50 (Gamma-secretase) is on record?
**A.** 6.4 µM

**Q.** With `CC(C)(O)CN(C[C@H](O)[C@@H](N)c1ccccc1)S(=O)(=O)c1ccc(Cl)c(Cl)c1` as the compound, how does the IC50 (Gamma-secretase) read?
**A.** > 10 µM
